Reference: ChEMBL document CHEMBL1135466, “Potent antimalarial febrifugine analogues against the plasmodium malaria parasite” (J Med Chem, 2002)
pEC50: −log10 of the molar value.

Experiments:
[1] = In vitro antimalarial activity against the Plasmodium falciparum FCR3; assay type: functional
FM3A [2] = test: Selectivity ratio of cytotoxicity against FM3A cells to antimalarial activity against Plasmodium falciparum FCR3; assay type: functional, Mus musculus
FM3A [3] = test: In vitro cytotoxicity against mouse mammary FM3A cells; assay type: cell-based
Plasmodium berghei [4] = test: (§1) In vivo antimalarial activity against Plasmodium berghei infected mice (Mus musculus); assay type: functional
Outline: (§2)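 Infected mice were dosed, and activity is reported as the doses giving 50% and 90% effect (ED50 and ED90), in µmol/kg.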

Plasmodium berghei [5] = test: as §1; assay type: functional; outline: as §2; remark: listed apart in the source

| Compound | pEC50 [1] | Selectivity (FM3A [2]) | pEC50 (FM3A [3]) | ED50 (Plasmodium berghei [4]) | ED50 (Plasmodium berghei [5]) | ED90 (Plasmodium berghei [5]) |
| --- | --- | --- | --- | --- | --- | --- |
| CC1(C)[C@@H](n2cnc3ccccc3c2=O)C=C[C@@H]2[C@@H](O)CCCN21 | 5.32 | >7 | < 4.49 | – | – | – |
| CNc1ccccc1C(=O)NC1[C@@H](O)C[C@@H]2[C@@H](O)CCCN2C1(C)C (some centres undefined) | 6.22 | >28 | < 4.77 | – | – | – |
| CC(=O)O[C@H]1CCCN(C(C)=O)C1CC(=O)Cn1cnc2ccccc2c1=O (some centres undefined) | 6.04 | >32 | < 4.54 | – | – | – |
| CC1(C)[C@@H](N2CNc3ccccc3C2=O)[C@@H](O)C[C@@H]2[C@@H](O)CCCN21 | 6.38 | >38 | < 4.80 | – | – | – |
| O=c1c2ccccc2ccn1CC1(O)CC2NCCC[C@@H]2O1 (some centres undefined) | 5.68 | >3 | < 5.20 | – | – | – |
| O=c1c2ccccc2ncn1C[C@@H]1C[C@@H]2[C@@H](O)CCCN2CO1 | – | 1027 | 5.42 | > 180 µmol/kg | 82 µmol/kg | – |
| CC1(C)[C@@H](n2cnc3ccccc3c2=O)CC[C@@H]2[C@@H](O)CCCN21 | 6.08 | >27 | < 4.66 | – | – | – |
| CC(=O)O[C@H]1CCCN2[C@H]1CC(=O)[C@@H](n1cnc3ccccc3c1=O)C2(C)C | 7.72 | 368 | 5.15 | – | – | – |
| CC(=O)O[C@H]1CCCN2[C@H]1C[C@@H](OC(C)=O)[C@@H](n1cnc3ccccc3c1=O)C2(C)C | 5.15 | >3 | < 4.68 | – | – | – |
| CC1(C)[C@@H](n2cnc3ccccc3c2=O)C(=O)C[C@@H]2[C@@H](O)CCC[N+]21[O-] (some centres undefined) | 7.00 | >290 | < 4.54 | – | – | – |
| CC1(C)[C@@H](n2cnc3ccccc3c2=O)[C@@H](O)C[C@@H]2[C@@H](O)CCCN21 | 6.40 | 70 | 5.55 | – | – | – |
| CCOC(=O)N1CCC[C@H](O)C1CC(=O)Cn1cnc2ccccc2c1=O (some centres undefined) | 5.32 | >3.5 | < 4.77 | – | – | – |
| O=c1c2ccccc2ncn1C[C@@H](O)CC1NCCC[C@@H]1O (some centres undefined) | 7.70 | 750 | – | – | 2.9 µmol/kg | 22 µM/kg |
| CC1(C)[C@H](n2cnc3ccccc3c2=O)C(=O)C[C@H]2[C@@H](O)CCCN21 | 8.55 | 857 | – | – | – | – |
| O=c1c2ccccc2ncn1C[C@@H]1C[C@@H]2[C@H](O)CCCN2CO1 | 6.08 | >30 | < 4.60 | – | – | – |
| O=C(C[C@@H]1NCCC[C@H]1O)Cn1cnc2ccccc2c1=O [FEBRIFUGINE] | 6.15 | 243 | – | – | 1 µmol/kg | 5 µM/kg |
| O=C(CC1NCCCC1=O)Cn1cnc2ccccc2c1=O (centres undefined) | 7.70 | 500 | 5.00 | – | 1.3 µmol/kg | 6.2 µM/kg |
| C[C@@H]1CC[C@H]2[C@@H](C)C(=O)O[C@@H]3O[C@@]4(C)CC[C@@H]1[C@]32OO4 [ARTEMISININ] | 8.00 | 1000 | – | – | – | 46 µM/kg |
| O=c1c2ccccc2ncn1CC1(O)C[C@@H]2NCCC[C@@H]2O1 (some centres undefined) [ISOFEBRIFUGINE] | 8.47 | 53 | – | – | 211 µmol/kg | >267 µM/kg |
| O=c1ccncn1CC1(O)CC2NCCC[C@@H]2O1 (some centres undefined) | 7.40 | 175 | 5.15 | – | – | – |
| O=C(CC1NCCC[C@@H]1O)Cn1cnccc1=O (some centres undefined) | – | >32 | < 4.72 | – | – | – |
| COCO[C@H]1CCCN2CO[C@H](Cn3cnc4ccccc4c3=O)C[C@H]12 | 8.07 | 291 | 5.60 | – | – | – |

More lines, main results first:

| pEC50 [1] | Compound | Selectivity (FM3A [2]) | pEC50 (FM3A [3]) | ED50 (Plasmodium berghei [4]) | ED50 (Plasmodium berghei [5]) | ED90 (Plasmodium berghei [5]) |
| --- | --- | --- | --- | --- | --- | --- |
| 8.80 | CC1(C)[C@@H](n2cnc3ccccc3c2=O)C(=O)C[C@@H]2[C@@H](O)CCCN21 | 238 | – | – | – | – |
| 6.40 | CC(=O)O[C@H]1CCCN2[C@H]1C[C@@H](O)[C@@H](n1cnc3ccccc3c1=O)C2(C)C | >28 | < 4.96 | – | – | – |
| 6.30 | O=C(CC1NCCC[C@@H]1O)Cn1ccc2ccccc2c1=O (some centres undefined) | >32 | < 4.80 | – | – | – |
| 8.44 | CC(=O)O[C@H]1CCCN2[C@@H]1CC(=O)[C@H](n1cnc3ccccc3c1=O)C2(C)C | 361 | 5.89 | – | – | – |
| 8.72 | CC1(C)[C@@H](n2cnc3ccccc3c2=O)C(=O)C[C@@H]2C(=O)CCCN21 | >3105 | 5.23 | – | – | – |
| 5.47 | CC1(C)[C@H](n2cnc3ccccc3c2=O)[C@@H](O)C[C@H]2[C@@H](O)CCCN21 | >28 | < 4.00 | – | – | – |
| 6.52 | CC1(C)[C@@H](n2cnc3ccccc3c2=O)[C@H](O)C[C@@H]2[C@@H](O)CCCN21 | 283 | 4.07 | – | – | – |
| 7.74 | CCN(CC)CCCC(C)Nc1ccnc2cc(Cl)ccc12 (centres undefined) [CHLOROQUINE] | – | – | – | 4.7 µmol/kg | 9.4 µM/kg |
| 5.89 | COC1=C[C@@H]2[C@@H](O)CCCN2C(C)(C)[C@H]1n1cnc2ccccc2c1=O | >51 | < 4.18 | – | – | – |
| 6.10 | CC1(C)[C@H](n2cnc3ccccc3c2=O)[C@H](O)C[C@H]2[C@@H](O)CCCN21 | >30 | < 4.62 | – | – | – |
